Bioassay records deposited in PubChem by Johns Hopkins Ion Channel Center.
MrgX1 antag: blocks BAM8-22 activation of human MrgX1 receptor | MRGX1-HEK293 calcium flux, Fluo-4, BAM8-22 antagonism; stronger effect = lower value | B-score at 10 µM | 1.3% of 310,000 active;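 active means calcium-response B-score plate-corrected more than 3 library SD below zero, starting fluorescence within 5 deviations, no agonist response on first addition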;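 further: peak minus trough fluorescence over baseline after final BAM8-22 challenge near maximal dose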
Target sequence (Q96LB2 whole entry, looked up): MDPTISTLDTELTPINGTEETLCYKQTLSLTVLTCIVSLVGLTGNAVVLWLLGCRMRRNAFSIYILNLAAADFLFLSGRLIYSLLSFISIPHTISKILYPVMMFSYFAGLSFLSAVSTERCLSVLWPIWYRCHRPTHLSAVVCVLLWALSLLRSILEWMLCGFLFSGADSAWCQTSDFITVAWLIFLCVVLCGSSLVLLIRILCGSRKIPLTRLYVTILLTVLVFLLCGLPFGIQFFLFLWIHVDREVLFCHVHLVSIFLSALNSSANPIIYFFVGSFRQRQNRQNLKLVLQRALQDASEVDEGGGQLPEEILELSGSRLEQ
RGS4 pot: potentiators or activators of RGS4; HEK293 M3R/inducible RGS4, carbachol calcium flux Fluo4; stronger effect = lower value; B-score at 10 µM; 0.92% of 310,000 active; AID 463111;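 active means B-score of the integrated calcium signal more than 4 SD below the library mean, with starting fluorescence not abnormally high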;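 further: negative B-score means reduced calcium response which marks RGS4 activation or potentiation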
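Assay system: Inducible-RGS4 HEK293 cells carrying M3 receptor | Schedule: Compound preincubation 20 min at room temperature before agonist | Signal: Kinetic calcium fluorescence imaging with Fluo4-AM dye, 2 µM | Read-out basis: B score from integrated fluorescence ratio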
MrgX1 agonist: agonists of human MrgX1 receptor. Q96LB2. MrgX1-HEK293 cells, Fluo-4 calcium fluorescence, agonist mode; stronger effect = higher value. B-score at 10 µM. 0.44% of 310,000 active. AID 588627;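 active means calcium response B-score plate-corrected fluorescence ratio at least 3 library SD, with starting fluorescence B-score inside 5 SD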
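Material: HEK293 cells stably expressing human MrgX1 receptor | Quantity: 15,000 cells per well | Times: Cells plated overnight, dye loaded 0.5 h 37 °C, 0.5 h room temperature | Measured by: Kinetic Fluo-4 NW fluorescence of intracellular calcium | Control set: Positive and negative controls per plate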
MrgX1 allo act: allosterically activates human MrgX1 receptor signaling; MrgX1-HEK293, Fluo-4 calcium flux, FDSS; stronger effect = higher value; B-score at 10 µM; 0.63% of 310,000 active; AID 588675;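 active means plate-corrected calcium response at least 3 library SD above typical, normal starting fluorescence, not activating the receptor alone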;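 further: compound read alongside a low EC10 to EC30 dose of BAM8-22 agonist; peak minus trough fluorescence over baseline measured at the second addition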
RGS4 inh: inhibitors of human RGS4. P49798. B-score at 10 µM. AID 463165. HEK293 M3R/RGS4 inducible, Fluo-4 calcium flux; stronger effect = higher value; triggered by carbachol at its EC20. 0.45% of 310,000 active;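 active means B-score, a plate-corrected calcium signal, over three deviations above library mean, with baseline fluorescence within five deviations of library mean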;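 further: RGS4 expression induced by doxycycline in cells with stable M3 receptor; B-score is computed from the integrated fluorescence ratio over baseline after carbachol; higher B-score means a larger calcium signal and so more RGS4 inhibition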
Target sequence (P49798 whole entry, looked up): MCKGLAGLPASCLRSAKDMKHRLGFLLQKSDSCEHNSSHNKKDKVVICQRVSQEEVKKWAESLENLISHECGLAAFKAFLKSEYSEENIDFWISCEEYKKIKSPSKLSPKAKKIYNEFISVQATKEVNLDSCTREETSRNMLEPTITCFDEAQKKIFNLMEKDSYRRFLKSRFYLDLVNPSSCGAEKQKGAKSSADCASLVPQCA
RGS4 activ val: RGS4 activation, validation assay; inhibition, % at 10 µM; HEK293 M3R/RGS4 inducible, carbachol calcium flux Fluo4; 89% of 1,100 active; shares compounds with RGS4 pot;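 active means inhibition above 3 SD of the buffer control wells, cut at about 41% in these data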;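 further: signal is the integrated peak-minus-minimum Fluo4 fluorescence over baseline ratio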
RGS4 act ctr: counter-screen for RGS4 activators: effect in non-induced cells. shares compounds with RGS4 pot. HEK293 M3R non-induced RGS4, Fluo4 calcium flux; after carbachol challenge at its EC90. inhibition, % at 10 µM. 82% of 1,100 active. AID 602283;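 active means inhibition exceeding 3 SD of buffer-only control wells, cut at about 26% in these data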;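 further: percent drop in integrated peak-minus-baseline over baseline Fluo4 ratio after carbachol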
The depositor's hits bear a star; i = inactive; nt = no result shown. An excerpt weighted towards active compounds, which were near 3.5% of everything screened.

SMILES	MrgX1 antag	RGS4 pot	MrgX1 agonist	MrgX1 allo act	RGS4 inh	RGS4 activ val	RGS4 act ctr
CCCCCCCCOC(=O)C[N+](C)(C)C/C=C(/C)Cl	i	i	i	i	i	nt	nt
C#Cc1ccc([C@@H]2C=C(C(=O)OCC=C)O[C@H](OCCCCO)C2)cc1	i	i	i	i	i	nt	nt
Cc1ccc(Nc2nc(Cl)nc(NC(C)(C)C)n2)cc1	i	-8.2*	i	i	i	71*	39*
CNC(=S)N/N=C1\C(=O)c2cccc3cccc1c23	i	-7.8*	i	i	i	0	0
CCc1nc(CN(C)C(=O)C2CCC(=O)N(CCc3cccc(F)c3)C2)no1 (stereo unspecified)	i	i	i	i	i	nt	nt
CCc1noc(C)c1C(=O)Nc1nc(-c2ccc(OC)cc2OC)cs1	i	i	i	i	i	nt	nt
Cc1cccc(N(C(=O)CCC(=O)Nc2cc(C)on2)C(C(=O)NC2CCCC2)c2ccccc2)c1 (stereo unspecified)	i	i	i	i	i	nt	nt
O=C(COCc1cc(-c2ccc3c(c2)OCO3)on1)N1CCCCC1	i	i	i	i	i	nt	nt
CCc1nnc(NC(=O)c2nn(-c3ccccc3)nc2C)s1	i	i	i	i	i	nt	nt
O=S(=O)(c1ccc(N2CC=C(c3ccccc3)CC2)nc1)N1CCCC1	i	-9.3*	i	i	i	54*	0
CN1CCN(CC(O)(c2ccc(Cl)cc2)c2ccc(Cl)cc2)CC1	i	-10*	i	i	i	92*	65*
Cc1c(CCOC(=O)C23CC4CC(CC(C4)C2)C3)sc[n+]1Cc1ccccc1	i	-12*	i	i	i	92*	61*
CCn1nc(C)c(Br)c1Nc1ccc(Br)cc1	i	i	i	i	i	nt	nt
S=C1N(c2ccccc2)C(c2ccc(Br)cc2)N2CCCN12 (stereo unspecified)	i	-11*	i	i	i	94*	90*
NC(=O)c1c(NC(=O)Cc2ccccc2)sc2c1CCN(Cc1ccccc1)C2	i	i	i	i	i	nt	nt
COc1ccc2[nH]c(C(=O)O)c(NC(=O)c3cc(OC)c(OC)c(OC)c3)c2c1	i	i	i	i	i	nt	nt
CCC(=O)N1CCc2cc(S(=O)(=O)NCCC(=O)N3CCN(c4cccc(C)c4)C(C)C3)ccc21 (stereo unspecified)	i	-8.6*	i	i	i	64*	84*
CC1(C)Cc2c(cnn2-c2cccc(F)c2)C(NC(=O)Cn2cccn2)C1 (stereo unspecified)	i	i	i	i	i	nt	nt
CN(CC(=O)NC1CCN(Cc2ccccc2)CC1)S(=O)(=O)c1ccc2c(c1)c(=O)n(C)c(=O)n2C	i	-9.4*	i	i	i	76*	47*
CCOc1ccc(C(=O)N2CCc3ccccc32)cc1OCC	i	i	i	i	i	nt	nt
Fc1ccccc1N1CCN(c2cnc3ccccc3n2)CC1	i	i	i	i	i	nt	nt
Cc1cc(NS(=O)(=O)c2ccc(NC(=O)CCCOc3ccccc3C)cc2)no1	i	i	i	i	i	nt	nt
N#Cc1c(N2CCN(C(=O)c3ccccc3)CC2)nc(-c2ccccc2)c2c1CCCC2	i	-7.9*	i	i	i	90*	54*
Cc1cc(-n2cccn2)ccc1CN1CCN(C2CCCC2)C(CCO)C1 (stereo unspecified)	i	i	i	i	i	nt	nt
Cc1cccc(C)c1NC(=O)CN(C)C(=O)C1CCN(c2ncnc3sc(C)c(C)c23)CC1	i	i	i	i	i	nt	nt
SMILES	MrgX1 antag	RGS4 pot	MrgX1 agonist	MrgX1 allo act	RGS4 inh	RGS4 activ val	RGS4 act ctr
Cc1ccn(S(=O)(=O)c2ccc(C(C)(C)C)cc2)n1	i	-7.8*	i	i	i	92*	26*
CCn1c(SCC(=O)N(C)c2ccccc2)nc2c([nH]c3ccccc32)c1=O	i	i	i	i	i	nt	nt
O=C(CNc1ccccc1)c1ccc([N+](=O)[O-])cc1	i	-11*	i	i	i	76*	84*
N#Cc1cc2c(nc1SCc1ccccc1)CCCCC2	i	-9.8*	i	i	i	82*	84*
Cc1ccc(/C=C/C(O)=C2/C(=O)N(C)C3(C)CC2c2ccccc2O3)cc1 (stereo unspecified)	i	-8*	i	i	i	73*	84*
CCOC(=O)c1ccc(Nc2cc(C)nc(-c3ccccc3O)n2)cc1	i	-8.3*	i	i	i	90*	66*
CC(C)C(=O)N1CCN(c2ccccc2NC(=O)COc2ccccc2)CC1	i	i	i	i	i	nt	nt
O=C(COc1ccccc1)Nc1ccccc1N1CCCCC1	i	i	i	i	i	nt	nt
O=C(c1cccs1)N1CCCC(c2nc3c(nnn3Cc3c(Cl)cccc3Cl)c(=O)[nH]2)C1 (stereo unspecified)	i	-8.3*	i	i	i	52*	84*
COc1ccc(C(=O)NNC(=O)Cc2ccc(Cl)cc2)cc1	i	i	i	i	i	nt	nt
COc1[nH]c(/N=C/c2ccccc2)c(C#N)c1C#N	i	-8.4*	i	i	i	0	0
COCc1ccc(C(=O)N(C)C2CCCN(Cc3ccccc3F)C2)o1 (stereo unspecified)	i	-8.6*	i	i	i	56*	0
Cc1ccc(S(=O)(=O)c2ccc(Oc3cccc(C)c3)cc2)cc1	i	-8.1*	i	i	i	68*	30*
O=C(CSc1nc(-c2ccccc2Cl)ns1)c1ccc(Cl)cc1	i	-8.2*	i	i	i	77*	41*
COc1cccc(C(=O)Nc2ccccc2F)c1	i	i	i	i	i	nt	nt
COc1ccc(C(=O)C2CCCN(C/C=C/c3ccccc3OC)C2)c(OC)c1 (stereo unspecified)	i	-9.3*	i	i	i	88*	84*
CN(C)c1ccc(C(=O)Nc2ccc(S(=O)(=O)Nc3nccs3)cc2)cc1	i	i	i	i	i	nt	nt
CC(=O)c1ccc(S(=O)(=O)NC2CCCCCCC2)cc1	i	i	i	i	i	nt	nt
Cc1cccc(CN2C(=O)CCSc3ccc(Cl)cc32)c1	i	i	i	i	i	nt	nt
O=C(CNC(=O)c1ccccc1)N=Nc1c(O)[nH]c2ccc(Br)cc12	i	i	i	i	i	nt	nt
